Assay outcomes as filed in PubChem.
Lmaj promast: inhibitors of Leishmania major promastigote growth; Leishmania major promastigotes, resazurin fluorescence viability; inhibition, % at 10 µM; 200,000 tested, 9% active; AID 1063; in the data active = inhibition above about 50%;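 note: promastigotes grown with compound for 44 hours at 28 °C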
HSF-1 act: increases HSF-1 driven luciferase reporter signal | NIH3T3-HGL HSF-1 luciferase reporter, MG132, 8 h; 100% = twice DMSO control signal | activation, % at 9 µM | 300,000 tested, 1.7% active;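 active = mean replicate activation of at least 50% with a set share of replicates each reaching 50%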;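 note: 0% = median of the neutral control wells and 100% = twice that signal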
HSF1 inhib: HSF1 inhibition | NIH3T3-HGL HSE-luciferase, MG132-induced, luminescence 8 h; hits give low values | activity change, negative = inhibition, % at 7.5 µM (by protocol) | 300,000 tested, 0.77% active | AID 2098;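 active = more than half of replicate wells show activity change below -50%, luminescence cut by over half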;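 note: luciferase reports HSF-1 transcriptional activity via heat shock element; 0% = median of DMSO wells and -100% = zero luminescence signal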
Hsp70 act: switches on Hsp70 transcription; HeLa Hsp70 promoter luciferase reporter, luminescence; scaled: vehicle 0, proteasome-inhibitor control 100%; activation, % at 10 µM; 200,000 tested, 0.04% active; AID 1203;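 active = activation above the mean across all tested compounds plus 3 SD, cutoff set per campaign, cut at about 5.5% in these data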;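 note: 100% = MG132 at 30 µM as the positive control and 0% = DMSO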
T cruzi inh: blocks replication of Trypanosoma cruzi | T. cruzi beta-gal in NIH3T3, luminescence, 90 h | inhibition, % (no concentration beside the values) | 300,000 tested, 1.4% active;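 active = mean inhibition across valid replicates above about 55%, limit read from the data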;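 note: signal also drops with host cell toxicity which is not excluded here; 0% = plate median of DMSO wells and 100% = zero luminescence signal; higher percent means less beta-gal luminescence so fewer parasites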
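Material: NIH/3T3 host cells with β-galactosidase reporter T. cruzi; Input: 5,000 host fibroblasts per well; Medium: DMEM, 2% fetal bovine serum; Compound: 50 nL DMSO compound solution per well; Schedule: 3 h host attachment, then at least 90 h co-culture; Detection: luminescent β-galactosidase signal after 60 min lysis.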
Starred values were filed as active, the others as inactive; x = no result shown. Only a selection was taken, and hits are over-represented in it overall.

SMILES	Lmaj promast	HSF-1 act	HSF1 inhib	Hsp70 act	T cruzi inh
CCCn1c(=N)n(CC(O)c2ccc(C)cc2)c2ccccc21 (centres undefined)	x	-7	-5	x	10
CCn1c(COc2ccc(C)cc2)nc2ccccc21	0	81*	47	0	-10
CCN(CC(=O)N1CCCC1)S(=O)(=O)c1ccc(OC)cc1	x	-13	-5	x	-2
O=[N+]([O-])c1ccc(NCCCNS(=O)(=O)c2ccc(Cl)cc2)c(Cl)c1	94*	x	x	0	2
COc1cc(CNCCO)cc(Br)c1OCc1ccccc1	97*	3	3	0	8
O=C(COc1ccc(Br)cc1)NCc1cn2ccccc2n1	x	14	12	x	-6
Cc1c(C(=O)c2ccccc2C(=O)O)sc2ccccc12	x	17	-2	x	-10
COc1ccc(CN(C(=O)Cc2cccs2)C(C(=O)NC2CCCC2)c2ccncc2)cc1 (centres undefined)	57*	8	-8	0	66*
Cc1[nH]c2ccccc2c1/C=C/C(=O)c1ccccc1	19	47	19	0	38
COc1ccc(Nc2c(C)cccc2C)cc1	1	25	-2	0	6
COCC(C)NS(=O)(=O)c1ccc(NC(=O)c2ccccn2)cc1 (centres undefined)	x	-31	-18	x	-10
NC(=O)CSc1nnc(NC(=O)c2ccc(S(=O)(=O)N3CCCCC3)cc2)s1	x	-28	-5	x	-9
CCOc1ccc(NC(=O)CN(C)C(=O)c2cn(-c3ccccc3)nc2-c2cccs2)cc1OCC	x	-2	7	x	22
O=C(NNC1=Nc2cc([N+](=O)[O-])ccc2OC1)c1ccccc1Cl	x	4	1	x	-17
O=C1CC(C(=O)Nc2ccc(F)cc2)S/C(=N\N=C\c2ccco2)N1 (centres undefined)	8	3	-2	0	-20
COc1ccc(C2CC(c3ccccc3)=NN2C(=O)COC(=O)c2cccc(S(=O)(=O)N3CCOCC3)c2)cc1 (centres undefined)	49	5	12	0	72*
C=CCN(C(=O)CNC(=O)c1ccco1)C(C(=O)NC1CCCC1)c1ccc(OC)cc1 (centres undefined)	x	-5	1	x	-5
COc1ccc(S(=O)(=O)Nc2ccccc2-c2nnn(CC(=O)Nc3ccccc3OC)n2)cc1	98*	19	11	-1	27
Cc1ccc(N(CCC(=O)Nc2nnc(C3CC3)s2)S(=O)(=O)c2ccccc2)cc1	53*	14	-6	0	-11
COc1cc2c(cc1NC(=O)COC(=O)C(CCSC)NC(=O)c1ccccc1Cl)oc1ccccc12 (centres undefined)	67*	37	15	0	-2
CS(=O)(=O)N(CC(=O)Nc1ccc(CC#N)cc1)c1ccc(C23CC4CC(CC(C4)C2)C3)cc1	47	60*	48	0	70*
Cc1ccc(C(C)C)c(OCC(=O)NC2CCN(C)CC2)c1	x	-12	-6	x	64*
COc1ccc(CCNC(=O)CN2CCN(Cc3ccccc3F)C2=O)cc1OC	x	-79	-74*	x	7
O=C(Cc1sc(-c2ccccc2)nc1-c1ccccc1)Nc1ccccc1	7	-17	0	-1	2
CCOc1cc(NC(=S)Nc2ccccc2)c(OCC)cc1NC(=O)c1ccc(OC)cc1	96*	8	12	0	29
SMILES	Lmaj promast	HSF-1 act	HSF1 inhib	Hsp70 act	T cruzi inh
Cc1ccc(O)c(C(=O)c2cc(C(=O)NCCc3ccccc3)c(=O)n(CCc3ccccc3)c2)c1	99*	10	-4	0	61*
CCCN(CCC)CCN1C(=O)C2C(C(=O)Nc3cccc(SC)c3)C3C=CC2(O3)C1C(=O)NC1CCCCC1 (centres undefined)	x	-7	-7	x	16
CC(C)c1ccc(-c2csc3ncnc(N4CCN(C)CC4)c23)cc1	x	-11	-8	x	12
O=C(NC12CC3CC(CC(C3)C1)C2)c1ccc([N+](=O)[O-])o1	x	33	22	x	38
Cc1ccc(NC(=S)N(CCCN2CCCC2)Cc2cccn2Cc2ccc(Cl)cc2)cc1C	101*	28	7	0	39
CNC(=S)N1N=C(c2ccc(C)cc2)CC1c1ccc(OC)cc1 (centres undefined)	97*	0	7	0	23
Cc1ccc(C)c(NC(=S)NCCSc2ccc(Cl)cc2)c1	16	11	4	0	32
CCN(CC(=O)Nc1ccc(NC(C)=O)cc1)C(=O)/C=C/c1cn(-c2ccccc2)nc1-c1cccs1	x	5	3	x	5
O=C(c1ccc(S(=O)(=O)N2CCCCC2)cc1)N1CCN(CCN2C(=O)c3cccc4cccc(c34)C2=O)CC1	13	45	7	0	16
COc1ccc(NC(=O)c2ccc([N+](=O)[O-])s2)c([N+](=O)[O-])c1	32	14	24	0	64*
CN=c1scc(-c2ccccc2F)n1/N=C/c1ccc(O)c(O)c1O	-5	-69	-65*	0	-14
O=C(Nc1ccccc1F)C1CCN(C(=O)NCc2ccccc2)CC1	x	-9	-11	x	-6
O=C(CN1C(=O)NC(Cc2c[nH]c3ccccc23)C1=O)Nc1cccc(S(=O)(=O)N2CCCCCC2)c1 (centres undefined)	64*	-15	-2	0	-26
CN1CCN(C(=S)c2cn(Cc3cccc(F)c3)c3ccccc23)CC1	23	18	2	0	-10
OCCNc1c2ccccc2nc2ccccc12	100*	13	5	0	59*
Cc1ccc(Sc2ncnc3onc(C)c23)cc1	56*	x	x	-1	x
CSCC[C@H](NC(=O)C1CCN(S(=O)(=O)c2ccccc2)CC1)C(=O)NC1CC1	x	-77	-71*	x	-25
COc1ccc(COc2cc(-c3cccc(OC)c3)nc3ccc(N)cc23)cc1	76*	-32	-24	0	20
COc1ccccc1NC(=O)C(=O)Nc1ccccn1	-3	59*	28	0	1
COc1ccc(CCN(C)CCc2ccc(OC)c(OC)c2)cc1OC	x	-3	-2	x	49
COc1cc(/C=N/N=C(/N)c2nonc2N)cc(Br)c1OCc1ccccc1C	75*	6	2	0	42
CC(Sc1nc2ccccc2s1)C(=O)Nc1nnc(C(C)C)s1 (centres undefined)	-4	-71	-63*	0	-9
Cn1nnnc1SCCNCc1cccc2ccccc12	-3	35	3	0	70*
CCCOc1ccc(C(=O)NNC(=S)NC(=O)CC)cc1	95*	-52	-48	0	35
NC(=O)c1c[nH]c2ccccc12	-7	-3	-1	0	-6
COc1cc(C=O)ccc1OCc1cccc(Br)c1	6	63*	24	0	-9
CSc1nc2n(n1)C(C)C1=C(CCCC1=O)N2 (centres undefined)	-7	-12	-5	0	-10
Fc1ccc(C(c2nnnn2C2CCCC2)N(Cc2ccco2)CC2CCCO2)cc1 (centres undefined)	78*	4	6	0	24
